The results in this text go back to ChEMBL document CHEMBL1148785, “Second generation tetrahydroquinoline-based protein farnesyltransferase inhibitors as antimalarials” (J Med Chem, 2007).

Experiment [1] relates to Plasmodium falciparum. Kind of experiment: Antimalarial activity against Plasmodium falciparum K1. The following applies: Plasmodium falciparum, K1; read-out: ED50 (the source's name). In kind it is functional. Summed up: (§1)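 Asynchronous culture in type A+ erythrocytes at 0.5% parasitemia and 0.5% hematocrit, grown in RPMI-1640 with 20% heat-inactivated human A+ plasma. Compound was serially diluted from a top final 5 µM, with DMSO vehicle as 100% growth. Plates ran 48 h at 37 °C under 5% CO2/5% O2/90% N2, then [3H]-hypoxanthine (0.3 µCi) for 24 h. Filter-harvested counts were corrected for the uninfected-RBC background. ED50 by linear regression; duplicates averaged.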

Experiment [2] has as its system Plasmodium falciparum. Kind of experiment: Inhibition of Plasmodium falciparum protein farnesyltransferase at 50 nM by scintillation proximity assay.
Experiment [3] concerns Plasmodium falciparum. Kind of experiment: Inhibition of Plasmodium falciparum protein farnesyltransferase at 5 nM by scintillation proximity assay.
Experiment [4] relates to Plasmodium falciparum. Kind of experiment: Inhibition of Plasmodium falciparum protein farnesyltransferase at 0.5 nM by scintillation proximity assay.
Experiment [5] deals with Plasmodium falciparum. Kind of experiment: Antimalarial activity against Plasmodium falciparum 3D7. Format: functional. The following applies: Plasmodium falciparum, 3D7; read-out: ED50 (the source's name). The method, boiled down:
as §1

Regarding `CC(=O)OCC(=O)N(Cc1ccccc1F)C1Cc2cc(C#N)ccc2N(Cc2cncn2C)C1` (stereo not given), the EC50 worked out at 750 nM in experiment [1] and 690 nM in experiment [5]. Also, the figures for the inhibition in experiment [2], in experiment [3] and in experiment [4] were 33%, 0% and 0%, respectively.
Regarding `Cn1cnc(CN2CC(NS(=O)(=O)c3ccccn3)Cc3cc(-c4ccccc4)ccc32)c1` (stereo not given), the EC50 in experiment [1] and in experiment [5] was above 5000 nM throughout. In addition, the inhibition in experiment [2] was determined as 19%; in experiment [3] it was 14%; in experiment [4], 11%.
Regarding `COC(=O)N1CCC(CN(C2Cc3cc(C#N)ccc3N(Cc3cncn3C)C2)S(=O)(=O)c2cc(C)cs2)CC1` (stereo not given), the EC50 came out at 140 nM in experiment [1] and 62 nM in experiment [5]. Further, the inhibition was 99% in experiment [2], 86% in experiment [3] and 25% in experiment [4].
For the compound `Cn1cncc1CN1CC(N(Cc2ccc(S(C)(=O)=O)cc2)S(=O)(=O)c2ccccn2)Cc2cc(C#N)ccc21` (stereo not given), the EC50 in experiment [1] worked out at 405 nM; in experiment [5], 210 nM. The figures for the inhibition in experiment [2], in experiment [3] and in experiment [4] were 96%, 84% and 49%, respectively.
The matching figures for `Cc1ccccc1CN(C1Cc2cc(-c3ccccc3)ccc2N(Cc2cn(C)cn2)C1)S(=O)(=O)c1cn(C)cn1` (stereo not given): 1800 nM, 2900 nM, 46%, 0% and 0%.
Take `Cn1cncc1CN1CC(N(CCc2ccccc2C(F)(F)F)S(=O)(=O)c2ccccn2)Cc2cc(C#N)ccc21` (stereo not given): the EC50 is 1500 nM in experiment [1] and 300 nM in experiment [5]. In addition, the inhibition in experiment [2] came to 95%; in experiment [3] it was 53%; in experiment [4], 1%.
Consider `Cn1cnc(S(=O)(=O)N2CCC(CN(C3Cc4cc(C#N)ccc4N(Cc4cncn4C)C3)S(=O)(=O)c3ccccn3)CC2)c1` (stereo not given), for which the values for the EC50 in experiment [1] and in experiment [5] were 650 nM and 700 nM, respectively. The inhibition in experiment [2] is 92%; in experiment [3], 20%; in experiment [4], 60%.
Take `COC(=O)N1CCC(CN(C2Cc3cc(C#N)ccc3N(Cc3cncn3C)C2)S(=O)(=O)c2cccc3ccccc23)CC1` (stereo not given): the EC50 came to 1700 nM in experiment [1] and 550 nM in experiment [5]. Besides, the inhibition is 88% in experiment [2], 39% in experiment [3] and 2% in experiment [4].
On to `Cn1cncc1CN1CC(N(CC2CCN(C(=O)C3CCCC3)CC2)S(=O)(=O)c2ccccn2)Cc2cc(C#N)ccc21` (stereo not given), for which the EC50 in experiment [1] worked out at 50 nM; in experiment [5] it was 58 nM. In addition, the inhibition in experiment [2] was found to be 100%; in experiment [3], 39%; in experiment [4] it was 94%.
Consider `Cn1cnc(S(=O)(=O)N(CCc2ccccc2F)C2Cc3cc(C#N)ccc3N(Cc3cncn3C)C2)c1` (stereo not given), for which the EC50 in experiment [1] and in experiment [5] was 16 nM each time. Moreover, the inhibition in experiment [2] is 100%; in experiment [3], 98%; in experiment [4], 43%.
Turning to `Cn1cnc(S(=O)(=O)N(Cc2ccc(F)cc2)C2Cc3cc(C#N)ccc3N(Cc3cncn3C)C2)c1` (stereo not given), the results for the EC50 in experiment [1] and in experiment [5] were 100 nM and 40 nM, respectively. Also, the inhibition stood at 99% in experiment [2], 93% in experiment [3] and 50% in experiment [4].
For the compound `COC(=O)c1cccc(CN(C2Cc3cc(C#N)ccc3N(Cc3cncn3C)C2)S(=O)(=O)c2ccccn2)n1` (stereo not given), the EC50 was 900 nM in experiment [1] and 600 nM in experiment [5]. Further, the inhibition was 96% in experiment [2], 94% in experiment [3] and 66% in experiment [4].
For `CC(=O)Nc1nc(C)c(S(=O)(=O)N(CC(=O)NC(C)(C)C)C2Cc3cc(C#N)ccc3N(Cc3cncn3C)C2)s1` (stereo not given), the EC50 in experiment [1] and in experiment [5] was above 5000 nM each time. In addition, the results for the inhibition in experiment [2], in experiment [3] and in experiment [4] were 11%, 2% and 5%, respectively.
For the compound `Cn1cncc1CN1CC(N(CCn2ccnc2)S(=O)(=O)c2ccccn2)Cc2cc(C#N)ccc21` (stereo not given), the EC50 was 16 nM in experiment [1] and 12 nM in experiment [5]. The figures for the inhibition in experiment [2], in experiment [3] and in experiment [4] were 95%, 91% and 67%, respectively.
Regarding `COC(=O)N1CCC(CN(C2Cc3cc(C#N)ccc3N(Cc3cncn3C)C2)S(=O)(=O)c2cccc3cccnc23)CC1` (stereo not given), the EC50 in experiment [1] was 400 nM; in experiment [5] it was 260 nM. Also, the figures for the inhibition in experiment [2], in experiment [3] and in experiment [4] were 95%, 80% and 24%, respectively.
The matching figures for `C/C=C/C=C\C=C\CN(C1Cc2cc(C#N)ccc2N(Cc2cncn2C)C1)S(=O)(=O)c1ccccn1` (stereo not given): 700 nM, 700 nM, 98%, 87% and 32%.
For the compound `Cn1cncc1CN1CC(N(CCn2ccc3ccccc32)S(=O)(=O)c2ccccn2)Cc2cc(C#N)ccc21` (stereo not given), the EC50 was determined as 400 nM in experiment [1] and 370 nM in experiment [5]. For the same compound, the inhibition in experiment [2] came out at 98%; in experiment [3] it was 79%; in experiment [4], 10%.
`Cn1cncc1CN1CC(N(Cc2ccccc2F)S(C)(=O)=O)Cc2cc(C#N)ccc21` (stereo not given): the EC50 was above 5000 nM in experiment [1] and 600 nM in experiment [5]. Besides, the inhibition is 51% in experiment [2], 7% in experiment [3] and 0% in experiment [4].
The corresponding values for `CCOc1ccccc1CN(C1Cc2cc(C#N)ccc2N(Cc2cncn2C)C1)S(=O)(=O)c1cn(C)cn1` (stereo not given) are 3600 nM, 2600 nM, 11%, 5% and 1%.
For the compound `Cn1cnc(CN2CC(N(Cc3ccccc3)S(=O)(=O)c3cn(C)cn3)Cc3cc(-c4ccccc4)ccc32)c1` (stereo not given), the EC50 worked out at 380 nM in experiment [1] and 450 nM in experiment [5]. In addition, the figures for the inhibition in experiment [2], in experiment [3] and in experiment [4] were 99%, 90% and 9%, respectively.
With `CCOC(=O)N1CCC(CN(C2Cc3cc(C#N)ccc3N(Cc3cncn3C)C2)S(=O)(=O)c2cn(C)cn2)CC1` (stereo not given), the EC50 came out at 7 nM in experiment [1] and 14 nM in experiment [5]. For the same compound, the inhibition is 98% in experiment [2], 96% in experiment [3] and 49% in experiment [4].
The corresponding values for `Cn1cnc(CN2CC(N(CCn3cccc3)S(=O)(=O)c3cn(C)cn3)Cc3cc(-c4ccccc4)ccc32)c1` (stereo not given) are 150 nM, 460 nM, 90%, 38% and 0%.
`Cc1oncc1S(=O)(=O)N(CC(=O)NC(C)(C)C)C1Cc2cc(C#N)ccc2N(Cc2cncn2C)C1` (stereo not given): the EC50 in experiment [1] and in experiment [5] was above 5000 nM throughout. Moreover, the inhibition in experiment [2] amounted to 3%; in experiment [3] it was 0%; in experiment [4], 0%.
On to `COC(=O)N1CCC(CN(C2Cc3cc(C#N)ccc3N(Cc3cccnc3)C2)S(=O)(=O)c2ccccn2)CC1` (stereo not given), for which the EC50 in experiment [1] was determined as 3000 nM; in experiment [5], 3400 nM. In addition, the inhibition is 35% in experiment [2], 12% in experiment [3] and 3% in experiment [4].
As for `Cn1cnc(S(=O)(=O)N(CCN2CCCC2=O)C2Cc3cc(C#N)ccc3N(Cc3cncn3C)C2)c1` (stereo not given), the EC50 in experiment [1] amounted to 60 nM; in experiment [5], 87 nM. The values for the inhibition in experiment [2], in experiment [3] and in experiment [4] were 99%, 65% and 0%, respectively.
The corresponding values for `Cn1cncc1CN1CC(N(Cc2ccc(S(C)(=O)=O)cc2)S(=O)(=O)c2ccccc2Cl)Cc2cc(C#N)ccc21` (stereo not given) are 800 nM, 400 nM, 99%, 87% and 16%.
The matching figures for `Cn1cc(S(=O)(=O)N(Cc2ccccc2F)C2Cc3cc(C#N)ccc3N(Cc3cncn3C)C2)cn1` (stereo not given): 175 nM, 175 nM, 94%, 62% and 23%.
The corresponding values for `CSCCC(=O)N(Cc1ccccc1F)C1Cc2cc(C#N)ccc2N(Cc2cncn2C)C1` (stereo not given) are 450 nM, 270 nM, 52%, 9% and 0%.
Regarding `Cn1cncc1CN1CC(N(CC2CCN(C(=O)N3CCCCC3)CC2)S(=O)(=O)c2ccccn2)Cc2cc(C#N)ccc21` (stereo not given), the EC50 was determined as 200 nM in experiment [1] and 140 nM in experiment [5]. In addition, the results for the inhibition in experiment [2], in experiment [3] and in experiment [4] were 94%, 14% and 62%, respectively.
Take `Cn1cnc(S(=O)(=O)NC2Cc3cc(-c4ccccc4)ccc3N(Cc3cncn3C)C2)c1` (stereo not given): the values for the EC50 in experiment [1] and in experiment [5] were above 5000 nM and 3500 nM, respectively. Besides, the inhibition in experiment [2] was 80%; in experiment [3] it was 31%; in experiment [4] it was 14%.
In the case of `COC(=O)N1CCC(CN(C2Cc3cc(C#N)ccc3N(Cc3cncn3C)C2)S(=O)(=O)c2cccc3nsnc23)CC1` (stereo not given), the figures for the EC50 in experiment [1] and in experiment [5] were 160 nM and 140 nM, respectively. The figures for the inhibition in experiment [2], in experiment [3] and in experiment [4] were 98%, 84% and 20%, respectively.
On to `Cn1cncc1CN1CC(N(Cc2ccc(S(C)(=O)=O)cc2)S(=O)(=O)c2ccc3c(c2)OCCCO3)Cc2cc(C#N)ccc21` (stereo not given), for which the EC50 in experiment [1] came out at 3500 nM; in experiment [5], 2100 nM. In addition, the inhibition in experiment [2] amounted to 97%; in experiment [3], 78%; in experiment [4], 10%.
